High-throughput results as filed in PubChem.
C2C12 statin: suppression of simvastatin myotoxicity | C2C12 myotubes + simvastatin, ATP luminescence, 48 h; scaled: DMSO 0, geranylgeraniol control 100 | 0.78% of 330,000 active | rescue of ATP level, % at 7.49 µM;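 active means mean ATP rescue above about 67%, or every replicate alone reaching that limit, limit read from the data, passing the limit was not always enough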;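 further: myotubes were challenged with 10 µM simvastatin during compound exposure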
Efflux pump inh: antifungal efflux pump inhibition, Nile Red retention. S. cerevisiae Candida pump triplex. inhibition, % at 10 µM. 0.44% of 330,000 active. AID 485275;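 active means plate passing quality check with inhibition over a set limit, or well fluorescence over plate mean plus 4 SD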;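 further: Nile Red retained in pooled yeast measured as flow cytometry median fluorescence; higher means more Nile Red kept so more efflux inhibition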
Cneo AK release: causes C. neoformans cell lysis; adenylate kinase release luminescence, 4 h; normalised: neutral wells 0, clomiphene wells 100; lysis activity, % at 15 µM; 0.2% of 360,000 active; AID 651654;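 active means mean lysis activity across replicates of at least 80%, whatever share of replicates individually reach that level; inactive means mean lysis activity below 80%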
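Material – Cryptococcus neoformans yeast cells · Quantity – 5 × 10^6 yeast cells/mL · Buffer or medium – YPD medium · Compound – single dose · Timing – 4 h static compound exposure, 37 °C, read 1 h post-reagent · Signal – adenylate kinase release luminescence · Read-out basis – lysis from increased AK signal · Benchmarks – Clomiphene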
Mot1-301 SUMO: inhibitors of SUMOylation pathway: yeast Mot1-301 growth rescue; AID 2716; 1% of 320,000 active; S. cerevisiae Mot1-301 growth rescue, ATP luminescence, 38.5C; percent above DMSO median, 100 means doubled; growth rescue, % at 18.8 µM;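 active means every valid replicate shows activation above 250% relative to neutral control wells; inactive means the rest, any valid replicate at or below 250%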
Yeast cmpd fluor: flagged as fluorescent in efflux inhibitor counter-screen | shares compounds with Efflux pump inh | S. cerevisiae AD/pABC3, compound fluorescence, flow cytometry | fluorescence ratio to DMSO, % at 10 µM | 4% of 1,700 active;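 active means fluorescence ratio to DMSO above its plate's cutoff, the plate mean ratio plus 5 SD, cut at about 210% in these data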;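 further: unstained yeast with no Nile Red so the signal is compound autofluorescence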
CaMdr1 efflux inh: inhibitors of Candida albicans Mdr1 efflux pump; 1% of 1,700 active; shares compounds with Efflux pump inh; inhibition, % at 10 µM; S. cerevisiae AD/CaMDR1, Nile Red efflux, flow cytometry; in the data active means inhibition above about 26%;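 further: higher means more Nile Red retained so more efflux inhibition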
Cdr2 pump inh: Candida Cdr2 efflux pump inhibition; shares compounds with Efflux pump inh; S. cerevisiae AD/CaCDR2, Nile Red retention, flow cytometry; Nile Red retention ratio vs DMSO, % at 10 µM; 4% of 1,700 active; in the data active means Nile Red retention ratio vs DMSO above about 190%;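 further: higher ratio means more blocking of Cdr2 efflux of the dye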
CaCdr1 efflux inh: inhibitors of Candida albicans Cdr1 efflux pump; shares compounds with Efflux pump inh; S. cerevisiae AD/CaCDR1, Nile Red efflux, flow cytometry; inhibition, % at 10 µM; 1% of 1,700 active; AID 588522;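 active means inhibition above the screen-wide mean plus twice its standard deviation, cut at about 32% in these data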
Large screens that a line does not name were inactive (follow-up assays come after a bar, where shown). A selection: hits, their analogues and other compounds. The true share with any hit is near 1.8%.

COC(=O)c1ccccc1NC1OC(=O)c2ccccc21 (centres undefined)	Efflux pump inh 91 | Yeast cmpd fluor inactive | CaMdr1 efflux inh inactive | Cdr2 pump inh inactive | CaCdr1 efflux inh inactive
CCC1=C(OC(=O)N(CC)CC)N2C(=O)OC(=NCCc3c[nH]c4ccccc34)[C@]2(Cc2ccccc2)[C@H]2C1=CC[C@H]1C(=O)N(C)C(=O)[C@H]12	Efflux pump inh 96 | Yeast cmpd fluor inactive | CaMdr1 efflux inh 39 | Cdr2 pump inh inactive | CaCdr1 efflux inh inactive
CC(=O)Nc1ccccc1OC(C)C(=O)NC(C)c1ccc(F)cc1 (centres undefined)	Efflux pump inh 5.8 (no result: C2C12 statin, Cneo AK release) | Yeast cmpd fluor inactive | CaMdr1 efflux inh inactive | Cdr2 pump inh inactive | CaCdr1 efflux inh inactive
N/C(=N\OC(=O)Cc1cccc2ccccc12)c1ccccn1	Efflux pump inh 1.2 (no result: C2C12 statin) | Yeast cmpd fluor inactive | CaMdr1 efflux inh inactive | Cdr2 pump inh inactive | CaCdr1 efflux inh inactive
CCN(CC)c1ccc(/C=C/c2cccc[n+]2C)c(OC)c1	Efflux pump inh 21 | Yeast cmpd fluor active | CaMdr1 efflux inh inactive | Cdr2 pump inh inactive | CaCdr1 efflux inh inactive
COc1ccc(-c2ccc(-c3noc(-c4ccccc4OC)n3)c(OC)n2)cc1	Efflux pump inh 0.5 (no result: C2C12 statin, Cneo AK release) | Yeast cmpd fluor inactive | CaMdr1 efflux inh inactive | Cdr2 pump inh inactive | CaCdr1 efflux inh inactive
COc1cccc(C2c3c(C)nn(-c4ccc([N+](=O)[O-])cc4)c3N=C3C(=O)Nc4ccccc4N32)c1 (centres undefined)	Efflux pump inh 0.4 (no result: C2C12 statin, Cneo AK release) | Yeast cmpd fluor inactive | CaMdr1 efflux inh inactive | Cdr2 pump inh inactive | CaCdr1 efflux inh inactive
COc1cc(S(=O)(=O)N2CCN(c3ccccc3)CC2)ccc1Cl	none
NC1=NC[C@@H](Cc2ccc(O)cc2)N1CCCCC1CCCCC1	Efflux pump inh 1.0 | Yeast cmpd fluor inactive | CaMdr1 efflux inh inactive | Cdr2 pump inh inactive | CaCdr1 efflux inh inactive
Cc1c(NC(C)c2ccccc2O)c(=O)n(-c2ccccc2)n1C (centres undefined)	Efflux pump inh 8.2 | Yeast cmpd fluor inactive | CaMdr1 efflux inh inactive | Cdr2 pump inh inactive | CaCdr1 efflux inh inactive
Cc1ccc(C(=O)O)cc1NCc1cccnc1	none (no result: Efflux pump inh, Mot1-301 SUMO)
S=C(NCCN1CCOCC1)Nc1ccc(Br)cc1	none (no result: C2C12 statin, Cneo AK release)
C[C@@H]1CCCCO[C@H](CN(C)C(=O)Nc2ccccc2)[C@H](C)CN([C@@H](C)CO)C(=O)c2cc(NC(=O)NC3CCCCC3)ccc2O1	none (no result: C2C12 statin, Efflux pump inh, Mot1-301 SUMO)
CCOC(=O)/C(C#N)=C/C1=C(N2CCOCC2)C(C)(C)OCC1	Efflux pump inh 0.9 (no result: C2C12 statin, Cneo AK release) | Yeast cmpd fluor inactive | CaMdr1 efflux inh inactive | Cdr2 pump inh inactive | CaCdr1 efflux inh inactive
CCC(=O)N(C)CCc1cc2c(c(OC)c1/C=N/NC(=O)[C@H]1C[C@@H]1c1ccccc1)OCO2	Efflux pump inh 3.5 (no result: C2C12 statin, Cneo AK release) | Yeast cmpd fluor inactive | CaMdr1 efflux inh inactive | Cdr2 pump inh inactive | CaCdr1 efflux inh inactive
CCN(CC)c1ccc2c(Cl)c(Br)c(=O)oc2c1	Efflux pump inh 8.6 (no result: C2C12 statin, Cneo AK release) | Yeast cmpd fluor 452 | CaMdr1 efflux inh inactive | Cdr2 pump inh 504 | CaCdr1 efflux inh inactive
O=C(CSc1ccc(-c2ccccc2)nn1)NC1CCCCC1	Efflux pump inh 5.7 | Yeast cmpd fluor inactive | CaMdr1 efflux inh inactive | Cdr2 pump inh inactive | CaCdr1 efflux inh inactive
O=C(c1cccc2c1-c1ccccc1/C2=N/O)N1CCCCC1	none
C[C@H](CO)N1C[C@H](C)[C@H](CN(C)Cc2ccc3c(c2)OCO3)Oc2c(NS(=O)(=O)c3cccs3)cccc2C1=O	none (no result: Efflux pump inh, Mot1-301 SUMO)
Cc1ccccc1S(=O)(=O)Nc1ncnc2scc(-c3ccccc3)c12	Efflux pump inh 11 | Yeast cmpd fluor inactive | CaMdr1 efflux inh inactive | Cdr2 pump inh inactive | CaCdr1 efflux inh inactive
CC1CCN(C(=O)C2CC(c3ccc(F)cc3)=NO2)CC1 (centres undefined)	none
CCCNC(=O)N1CC[C@@H]2[C@@H](CO)N(C)c3ccc(-c4ccccc4)cc3[C@@H]21	none (no result: Efflux pump inh, Mot1-301 SUMO)
Cc1cccc(-c2nnn3c2nc(NCCc2ccc(S(N)(=O)=O)cc2)c2ccccc23)c1	none (no result: C2C12 statin)
C/C(=N\Nc1nccnc1Cl)c1ccc(Cl)c(Cl)c1	none
COc1ccc(CC(=O)Nc2c3c(nn2C(C)(C)C)CS(=O)C3)cc1 (centres undefined)	Efflux pump inh 1.8 (no result: C2C12 statin) | Yeast cmpd fluor inactive | CaMdr1 efflux inh inactive | Cdr2 pump inh inactive | CaCdr1 efflux inh inactive
CCCOC(=O)c1ccc(NC(=O)C2C3CCC(C3)C2C(=O)O)cc1 (centres undefined)	Efflux pump inh 15 (no result: C2C12 statin, Cneo AK release) | Yeast cmpd fluor inactive | CaMdr1 efflux inh inactive | Cdr2 pump inh inactive | CaCdr1 efflux inh inactive
COc1ccc(NC(=O)Nc2cccc3c2O[C@H](CN(C)C(=O)Nc2ccc(OC)cc2)[C@@H](C)CN([C@H](C)CO)C3=O)cc1	none | Yeast cmpd fluor inactive | CaMdr1 efflux inh inactive | Cdr2 pump inh inactive | CaCdr1 efflux inh inactive
COc1cc(C(=O)NCCc2ncccc2C)ccc1OC1CCN(C(C)=O)CC1	none
O=C(OCC(=O)c1ccc[nH]1)c1ccccc1	none (no result: C2C12 statin, Cneo AK release)
Cc1oc2c(O)c(O)ccc2c(=O)c1-c1cnn(-c2ccccc2)c1	none (no result: C2C12 statin)
CCCOC(=O)c1c(NC(=O)/C=C/c2cnn(C)c2C)sc(C(=O)OCC)c1C	none
CC1CCN(C(=O)c2ccc(NS(C)(=O)=O)cc2)CC1	Efflux pump inh 0.6 | Yeast cmpd fluor inactive | CaMdr1 efflux inh inactive | Cdr2 pump inh inactive | CaCdr1 efflux inh inactive
C/C(Cl)=C\C[N+](C)(C)CC(=O)OCCc1ccccc1	Efflux pump inh 0.5 (no result: C2C12 statin) | Yeast cmpd fluor inactive | CaMdr1 efflux inh inactive | Cdr2 pump inh inactive | CaCdr1 efflux inh inactive
Cn1ncc(-c2ccno2)c1C(=O)O	none (no result: C2C12 statin, Cneo AK release)
CCOc1ccccc1NC(=S)NC1CC2CCC1C2 (centres undefined)	Efflux pump inh 1.1 | Yeast cmpd fluor inactive | CaMdr1 efflux inh inactive | Cdr2 pump inh inactive | CaCdr1 efflux inh inactive
CCCCc1nnc2c(N(C)S(=O)(=O)c3ccc(C)cc3)nc3ccccc3n12	Efflux pump inh 0.8 | Yeast cmpd fluor inactive | CaMdr1 efflux inh inactive | Cdr2 pump inh inactive | CaCdr1 efflux inh inactive
O=C(COC(=O)CSc1ccc2ccccc2c1)NC1CCCC1	Efflux pump inh 25 (no result: C2C12 statin) | Yeast cmpd fluor inactive | CaMdr1 efflux inh inactive | Cdr2 pump inh inactive | CaCdr1 efflux inh inactive
CCC1CCC(NC2CCCCNC2=O)CC1 (centres undefined)	none (no result: C2C12 statin)
CC(C)OC(=O)c1ccc(COC(=O)c2cccc(-c3nnc(-c4ccccc4)o3)c2)cc1	Efflux pump inh 7.6 (no result: C2C12 statin, Cneo AK release) | Yeast cmpd fluor inactive | CaMdr1 efflux inh inactive | Cdr2 pump inh inactive | CaCdr1 efflux inh inactive
O=C(c1cnn2c(C(F)(F)F)cc(-c3ccccc3)nc12)N1CCCCC1c1cccnc1 (centres undefined)	none (no result: C2C12 statin, Cneo AK release)
